Broadly, the inhibition is the change of the read-out against control, counted positive when it falls. The low end stands for little suppression, the high end for strong suppression.

The record followed here is ChEMBL document CHEMBL1649163, “Surfactants, aromatic and isoprenoid compounds, and fatty acid biosynthesis inhibitors suppress Staphylococcus aureus production of toxic shock syndrome toxin 1” (2009).

Format in all cases: functional
Assay [1] relates to Staphylococcus aureus. Kind of assay: Effect on growth in Staphylococcus aureus MN8 at 1.00 mM after 24 hrs (reference value: 100%). Summed up: (§1)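 Test-tube growth assay: 10 ml growth medium (brain heart infusion with 10% fetal bovine serum, MgCl2, L-glutamine) inoculated to 5 × 10^6 CFU/ml from a 24 h 37°C preculture. Compound diluted in medium, or dissolved in methanol with methanol-matched controls. After 24 h at 37°C with 5% CO2, OD600 and viable counts read. Growth given as % of CFU/ml of untreated controls in the same experiment.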

The test system of assay [2] is Staphylococcus aureus. Kind of assay: Effect on growth in Staphylococcus aureus MN8 at 2.00 mM after 24 hrs (reference value: 100%). The gist of the method:
as §1

Assay [3] concerns Staphylococcus aureus. Kind of assay: Effect on growth in Staphylococcus aureus FRI-1187 at 3.00 mM after 24 hrs (reference value: 100%). The gist of the method:
as §1

Assay [4] concerns Staphylococcus aureus. Kind of assay: Effect on growth in Staphylococcus aureus FRI-1187 at 1.50 mM after 24 hrs (reference value: 100%). Summed up:
as §1

The subject of assay [5] is Staphylococcus aureus. Kind of assay: microbe, parasite or virus in culture. Conditions: 24 h.
For assay [6], the system named is Staphylococcus aureus. Kind of assay: microbe, parasite or virus in culture. As to conditions: 24 h. This is another data set of the same source.
Assay [7] deals with Staphylococcus aureus. Kind of assay: microbe, parasite or virus in culture. As to conditions: 24 h. The source holds these as a separate data set.
Assay [8] concerns Staphylococcus aureus. Kind of assay: microbe, parasite or virus in culture. Conditions: 24 h. This is another data set of the same source.
Assay [9] relates to Staphylococcus aureus. Kind of assay: microbe, parasite or virus in culture. As to conditions: 24 h. This is another data set of the same source.
The subject of assay [10] is Staphylococcus aureus. Kind of assay: microbe, parasite or virus in culture. As to conditions: 26 h.
Assay [11] relates to Staphylococcus aureus. Kind of assay: microbe, parasite or virus in culture. As to conditions: 28 h.
Assay [12] deals with Staphylococcus aureus. The assay can be described thus: microbe, parasite or virus in culture. As to conditions: 26 h. This is another data set of the same source.
In assay [13] the test system is Staphylococcus aureus. Kind of assay: microbe, parasite or virus in culture. As to conditions: 32 h.
For assay [14], the system named is Staphylococcus aureus. The assay can be described thus: microbe, parasite or virus in culture. As to conditions: 32 h. This is another data set of the same source.
The subject of assay [15] is Staphylococcus aureus. The assay can be described thus: microbe, parasite or virus in culture. As to conditions: 32 h. The source holds these as a separate data set.
Assay [16] has as its system Staphylococcus aureus. The assay can be described thus: Effect on growth in Staphylococcus aureus MN8 at 0.75 mM after 24 hrs (reference value: 100%). Summed up:
as §1

Assay [17] concerns Staphylococcus aureus. Kind of assay: microbe, parasite or virus in culture. As to conditions: 24 h. The source holds these as a separate data set.
Assay [18] relates to Staphylococcus aureus. Kind of assay: Effect on growth in Staphylococcus aureus MN8 at 6.40 mM after 24 hrs (reference value: 100%). Summed up:
as §1

The subject of assay [19] is Staphylococcus aureus. The assay can be described thus: Effect on growth in Staphylococcus aureus MN8 at 3.20 mM after 24 hrs (reference value: 100%). The gist of the method:
as §1

Assay [20] has as its system Staphylococcus aureus. The assay can be described thus: microbe, parasite or virus in culture. Conditions: 24 h. The source holds these as a separate data set.
In assay [21] the test system is Staphylococcus aureus. The assay can be described thus: microbe, parasite or virus in culture. As to conditions: 24 h. This is another data set of the same source.
For assay [22], the system named is Staphylococcus aureus. Kind of assay: Effect on growth in Staphylococcus aureus MN8 at 0.10 % after 24 hrs (reference value: 100%). Summed up: as §1
Assay [23] deals with Staphylococcus aureus.
Assay [24] deals with Staphylococcus aureus. The assay can be described thus: Effect on growth in Staphylococcus aureus MN8 at 75.00 mM after 24 hrs (reference value: 100%). The gist of the method:
as §1

Assay [25] concerns Staphylococcus aureus. The assay can be described thus: microbe, parasite or virus in culture. Conditions: 24 h. This is another data set of the same source.
In assay [26] the test system is Staphylococcus aureus. Kind of assay: Effect on growth in Staphylococcus aureus MN8 at 0.50 % after 24 hrs (reference value: 100%). Summed up:
as §1

Assay [27] deals with Staphylococcus aureus. This is another data set of the same source.
Assay [28] deals with Staphylococcus aureus. The assay can be described thus: microbe, parasite or virus in culture. Conditions: 24 h. The source holds these as a separate data set.
Assay [29] concerns Staphylococcus aureus. The assay can be described thus: Effect on growth in Staphylococcus aureus MN8 at 6.50 mM after 24 hrs (reference value: 100%). Summed up:
as §1

For assay [30], the system named is Staphylococcus aureus. Kind of assay: Effect on growth in Staphylococcus aureus MN8 at 0.65 mM after 24 hrs (reference value: 100%). The gist of the method:
as §1

Assay [31] has as its system Staphylococcus aureus. Kind of assay: microbe, parasite or virus in culture. As to conditions: 24 h. The source holds these as a separate data set.
Assay [32] has as its system Staphylococcus aureus. Kind of assay: microbe, parasite or virus in culture. As to conditions: 24 h. The source holds these as a separate data set.
Assay [33] deals with Staphylococcus aureus. The assay can be described thus: Effect on growth in Staphylococcus aureus MN8 at 37.50 mM after 24 hrs (reference value: 100%). Summed up: as §1
Assay [34] has as its system Staphylococcus aureus. Kind of assay: Effect on growth in Staphylococcus aureus MN8 at 7.50 mM after 24 hrs (reference value: 100%). The gist of the method:
as §1

The test system of assay [35] is Staphylococcus aureus. The assay can be described thus: microbe, parasite or virus in culture. As to conditions: 24 h. This is another data set of the same source.
The subject of assay [36] is Staphylococcus aureus. The assay can be described thus: microbe, parasite or virus in culture. Conditions: 24 h. This is another data set of the same source.
In assay [37] the test system is Staphylococcus aureus. The assay can be described thus: Effect on growth in Staphylococcus aureus MN8 at 0.67 mM after 24 hrs (reference value: 100%). The gist of the method:
as §1

Assay [38] has as its system Staphylococcus aureus. The assay can be described thus: microbe, parasite or virus in culture. As to conditions: 24 h. This is another data set of the same source.
Assay [39] relates to Staphylococcus aureus. The assay can be described thus: Effect on growth in Staphylococcus aureus MN8 at 0.05 mM after 24 hrs (reference value: 100%). Summed up:
as §1

Assay [40] deals with Staphylococcus aureus. The assay can be described thus: Effect on growth in Staphylococcus aureus MN8 at 0.01 mM after 24 hrs (reference value: 100%). Summed up:
as §1

Assay [41] deals with Staphylococcus aureus. The assay can be described thus: Effect on growth in Staphylococcus aureus FRI-1187 at 0.50 mM after 24 hrs (reference value: 100%). The gist of the method:
as §1

In assay [42] the test system is Staphylococcus aureus. Kind of assay: Effect on growth in Staphylococcus aureus FRI-1187 at 0.05 mM after 24 hrs (reference value: 100%). Summed up: as §1
Assay [43] concerns Staphylococcus aureus. Kind of assay: microbe, parasite or virus in culture. As to conditions: 24 h. This is another data set of the same source.
In assay [44] the test system is Staphylococcus aureus. The assay can be described thus: microbe, parasite or virus in culture. As to conditions: 24 h. The source holds these as a separate data set.

On to `Oc1c(Cl)cc(Cl)c(Cl)c1Cc1c(O)c(Cl)cc(Cl)c1Cl` [HEXACHLOROPHENE], for which the Activity amounted to 143.81% with Staphylococcus aureus [1], 123.7% in the assay with Staphylococcus aureus [2], 35.2% in the assay on Staphylococcus aureus [3] and 75% in the assay with Staphylococcus aureus [4]. Moreover, the inhibition at 1000 µM in the assay on Staphylococcus aureus [5] came to 48.1%. In the assay with Staphylococcus aureus [6], this compound came in with an inhibition at 2000 µM of 19.6%. The same compound had an inhibition at 3000 µM with Staphylococcus aureus [7] of 63.5%. The compound further came in with an inhibition at 1500 µM in the assay on Staphylococcus aureus [8] of 74.3%.

In the case of `CCCCCCCCCCCCOCCOCCOCCOCCO` [LAURETH 4], the values for the inhibition at 10000 µM in the assay with Staphylococcus aureus [9], with Staphylococcus aureus [11] and in the assay on Staphylococcus aureus [14] were 0.2%, 2.9% and 0%, respectively. The inhibition at 2000 µM in the assay with Staphylococcus aureus [10] came to 1.7%; with Staphylococcus aureus [13], 0.1%. Further, the inhibition at 20000 µM with Staphylococcus aureus [12] was 1.5%; with Staphylococcus aureus [15], 0%.

Turning to `C=CC(C)(O)CCC=C(C)C` (stereo unspecified) [LINALOOL], the Activity in the assay on Staphylococcus aureus [16] worked out at 121.6%. The compound further displayed an inhibition at 750 µM in the assay with Staphylococcus aureus [17] of 12.2%.

For the compound `CC1CCC(C(C)C)C(O)C1` (stereo unspecified) [MENTHOL], the Activity was 32.2% in the assay with Staphylococcus aureus [18] and 119.5% in the assay with Staphylococcus aureus [19]. In the assay with Staphylococcus aureus [20], this compound registered an inhibition at 6400 µM of 1.8%. In the assay with Staphylococcus aureus [21], the inhibition at 3200 µM worked out at 24.4%.

With `COC(=O)c1ccc(O)cc1` [METHYLPARABEN], the Activity in the assay with Staphylococcus aureus [22] is 21.4%. Also, the “inhibition (INH)” value in the assay with Staphylococcus aureus [23] was determined as 20.7%.

As to `C=CC(=C)CCC=C(C)C` [MYRCENE], the Activity is on record as 110.8% in the assay with Staphylococcus aureus [16] and 76.5% in the assay with Staphylococcus aureus [24]. The same compound showed an inhibition at 750 µM with Staphylococcus aureus [17] of 60.3%. Further, 75000 µM produced 75.2% inhibition in the assay on Staphylococcus aureus [25].

With `OCCOc1ccccc1` [PHENOXYETHANOL], the Activity in the assay on Staphylococcus aureus [26] was 32.3%; in the assay on Staphylococcus aureus [22] it was 54.3%. The “inhibition (INH)” value with Staphylococcus aureus [27] was 25.1%; in the assay on Staphylococcus aureus [23], 42.3%.

For the compound `NC(=O)c1ccccc1O` [SALICYLAMIDE], the Activity was found to be 14.5% in the assay on Staphylococcus aureus [26] and 61.5% with Staphylococcus aureus [22]. Further, the “inhibition (INH)” value is reported as 11.3% with Staphylococcus aureus [27] and 49.2% in the assay on Staphylococcus aureus [23].

In turn, `O=C(O)c1ccccc1O` [SALICYLIC ACID] displayed an Activity with Staphylococcus aureus [22] of 31%. For the same compound, the “inhibition (INH)” value with Staphylococcus aureus [23] turned out to be 26.3%.

In the assay on Staphylococcus aureus [28], `CCCCCCCCCCCCN(CCC(=O)O)CCC(=O)O` [SODIUM LAURIMINODIPROPIONIC ACID] came in with an inhibition at 2200 µM of 1%.

In the case of `CC1=CCC(O)(C(C)C)CC1` (stereo unspecified) [TERPINEOL], the Activity with Staphylococcus aureus [29] stood at 90.5%; in the assay with Staphylococcus aureus [30], 112.7%. This compound returned an inhibition at 6500 µM in the assay with Staphylococcus aureus [31] of 12.4%. For the same compound, the inhibition at 650 µM in the assay on Staphylococcus aureus [32] was 82.3%.

As for `CC1(O)CCC(C(C)(C)O)CC1` (stereo unspecified) [TERPIN], the results for the Activity in the assay on Staphylococcus aureus [33] and in the assay on Staphylococcus aureus [34] were 118.7% and 124.7%, respectively. Further, 37500 µM produced 23.8% inhibition in the assay with Staphylococcus aureus [35]. In the assay with Staphylococcus aureus [36], this compound had an inhibition at 7500 µM of 77.9%.

Turning to `Cc1ccc(C(C)C)c(O)c1` [THYMOL], the Activity with Staphylococcus aureus [37] is 99%. Testing at 670 µM in the assay on Staphylococcus aureus [38] gave an inhibition of 37.4%.

Turning to `Oc1cc(Cl)ccc1Oc1ccc(Cl)cc1Cl` [TRICLOSAN], the Activity in the assay with Staphylococcus aureus [39] worked out at 0%; in the assay on Staphylococcus aureus [40], 5.6%; with Staphylococcus aureus [41], 35.5%; in the assay with Staphylococcus aureus [42], 136.4%. For the same compound, in the assay on Staphylococcus aureus [43], the inhibition at 500 µM came to 3.7%. The compound also had an inhibition at 50 µM in the assay with Staphylococcus aureus [44] of 9.9%.

`COc1cc(C(=O)O)ccc1O` [VANILLIC ACID] had an Activity in the assay with Staphylococcus aureus [22] of 24.5%. In addition, in the assay with Staphylococcus aureus [23], the “inhibition (INH)” value was determined as 38.5%.
